Laboratory results from ChEMBL document CHEMBL4765310, “Discovery of 4-(3,5-dimethoxy-4-(((4-methoxyphenethyl)amino)methyl)phenoxy)-N-phenylaniline as a novel c-myc inhibitor against colorectal cancer in vitro and in vivo” (Eur J Med Chem, 2020).
pIC50: −log10 of the molar value.

Assays:
[1] = Inhibition of dimerization of N-terminal His6-tagged human c-Myc bHLHZip domain (353 to 439 residues)/Max(151 residues) (unknown origin) expressed in Escherichia coli BL21DE3 measured after 1 hr by ELISA
Method in brief: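 Myc bHLHZip (5.5 μg/well) was coated at 4 °C for 24 h in PBS pH 7.0 buffer (EDTA, KCl, MgCl2, glycerol, NP40, DTT), then blocked with 3% BSA for 2 h at 37 °C. Detection used rabbit anti-c-Myc, HRP anti-rabbit and TMB, read at 450 nm.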

[2] = system: HCT-116; assay: Antiproliferative activity against human HCT-116 cells assessed as inhibition of cell viability measured after 72 hrs by MTT assay; format: functional, cell-based; details: HCT-116, 72 h
Method in brief: (§1)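 Cells kept at 37 °C, 5% CO₂ in RPMI 1640, L-15 or DMEM with 10% FBS and 1% penicillin-streptomycin. Plated at 2-4 × 10³ cells/well and dosed 24 h after plating. After 72 h exposure, MTT added for 2-4 h at 37 °C. Formazan dissolved in DMSO, absorbance read at 570 nm. IC50 is the mean of at least three independent experiments.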

[3] = system: HCT-15; assay: Antiproliferative activity against human HCT-15 cells assessed as inhibition of cell viability measured after 72 hrs by MTT assay; format: functional, cell-based; details: HCT-15, 72 h; method in brief: as §1
[4] = system: DLD-1; assay: Antiproliferative activity against human DLD-1 cells assessed as inhibition of cell viability measured after 72 hrs by MTT assay; format: functional, cell-based; details: DLD-1, 72 h; method in brief: as §1
[5] = system: HT-29; assay: Antiproliferative activity against human HT-29 cells assessed as inhibition of cell viability measured after 72 hrs by MTT assay; format: functional, cell-based; details: HT-29, 72 h; method in brief: as §1
[6] = organism: Homo sapiens; assay: Inhibition of dimerization of N-terminal His6-tagged human c-Myc bHLHZip domain (353 to 439 residues)/Max(151 residues) (unknown origin) expressed in Escherichia coli BL21DE3 assessed as inhibition of c-Myc/Max/DNA complex formation at 20 uM preincubated with c-Myc/Max for 1.5 hrs followed by incubation with DNA oligo for 0.5 hrs by EMSA analysis relative to control; details: time 2.0 hrs
Method in brief: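 Gel-shift used His-tagged Myc/Max complex (50 nM) with a biotinylated E-box duplex oligo (50 nM). Buffer was PBS pH 7.0 with 10 mM EDTA, 500 mM KCl, 30 mM MgCl2, 5% glycerol, 0.1% NP40, 1.5 mM DTT and 10% DMSO. Protein was preincubated with compound at 20 μM for 1.5 h at room temperature, then DNA was added for 0.5 h. Inhibition is relative to DMSO; three independent experiments.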

[7] = system: SW-620; assay: Antiproliferative activity against human SW-620 cells assessed as inhibition of cell viability measured after 72 hrs by MTT assay; format: functional, cell-based; details: SW-620, 72 h; method in brief: as §1

Row | SMILES | pIC50 [1] | pIC50 [2] | pIC50 [3] | pIC50 [4] | pIC50 [5] | inhibition [6] [%] | pIC50 [7]
1 | COc1cc(Oc2cccc(Nc3ccccc3)c2)cc(OC)c1CN(CCO)CCO | < 3.82 | < 4.70 | 5.05 | < 4.70 | < 4.70 | 6.1 | < 4.70
2 | COc1cc(Oc2cccc(Nc3ccccc3)c2)cc(OC)c1CN(C)C | < 3.82 | 4.89 | 4.81 | < 4.70 | < 4.70 | 3.2 | < 4.70
3 | COc1cc(Oc2cccc(Nc3ccccc3)c2)cc(OC)c1CN[C@H](C)c1ccccc1 | 3.94 | < 4.70 | 5.12 | 5.07 | 5.29 | 30.5 | 4.73
4 | CCN1CCN(Cc2c(OC)cc(Oc3cccc(Nc4ccccc4)c3)cc2OC)CC1 | < 3.82 | < 4.70 | 5.29 | < 4.70 | < 4.70 | 8.9 | < 4.70
5 | COc1cc(Oc2cccc(Nc3ccccc3)c2)cc(OC)c1CNCc1ccc2c(c1)OCO2 | 3.98 | < 4.70 | 5.05 | 5.07 | 5.07 | 42.1 | < 4.70
6 | COc1cc(Oc2cccc(Nc3ccccc3)c2)cc(OC)c1CNCCNC(C)=O | < 3.82 | 4.74 | 5.29 | 5.22 | 5.40 | 10.2 | 4.92
7 | COc1ccc(CCNCc2ccc(Oc3cccc(Nc4ccccc4)c3)cc2OC)cc1 | 3.99 | 5.57 | 5.99 | 5.39 | 5.40 | 42.1 | 5.11
8 | COc1cc(Oc2cccc(Nc3ccccc3)c2)cc(OC)c1CNCc1ccc(F)cc1 | 3.86 | 5.37 | 5.44 | 5.58 | 5.56 | 21.2 | 5.17
9 | COc1ccc(CCCNCc2c(OC)cc(Oc3ccc(Nc4ccccc4)cc3)cc2OC)cc1 | 4.14 | 5.49 | 5.66 | 5.33 | 5.16 | 70.6 | 4.84
10 | COc1cc(Oc2cccc(Nc3ccccc3)c2)cc(OC)c1CNC1CC1 | < 3.82 | < 4.70 | 5.21 | < 4.70 | 4.91 | 1.7 | < 4.70
11 | COc1cc(Oc2cccc(Nc3ccccc3)c2)cc(OC)c1CN1CCN(CCO)CC1 | < 3.82 | < 4.70 | 5.19 | < 4.70 | < 4.70 |  | < 4.70
12 | COc1ccc(CCNCc2ccc(Oc3cccc(Nc4ccccc4)c3)c(OC)c2)cc1 | 3.97 | 5.51 | 5.47 | 5.23 | 5.56 | 42.3 | 4.96
13 | CNCc1c(OC)cc(Oc2cccc(Nc3ccccc3)c2)cc1OC | < 3.82 | < 4.70 | 5.05 | 4.93 | 5.13 | 2.5 | 4.82
14 | COc1ccc(CCNCc2ccc(Oc3cccc(Nc4ccccc4)c3)cc2)cc1 | 3.94 | 5.40 | 5.66 | 5.33 | 5.16 | 35.6 | 4.84
15 | COc1cc(Oc2cccc(Nc3ccccc3)c2)cc(OC)c1CNC12CC3CC(CC(C3)C1)C2 | 3.83 | < 4.70 | 5.19 | 5.13 | 5.45 | 12.6 | < 4.70
16 | COc1cc(Oc2cccc(Nc3ccccc3)c2)cc(OC)c1CNC(C)C | < 3.82 | < 4.70 | < 4.70 | < 4.70 | < 4.70 |  | < 4.70

More lines, now with the values ahead:

Row | pIC50 [1] | pIC50 [2] | pIC50 [3] | pIC50 [4] | pIC50 [5] | inhibition [6] [%] | pIC50 [7] | SMILES
17 | 4.08 | 4.80 | 5.21 | 5.39 | 5.53 | 51.7 | 4.90 | COc1cc(Oc2cccc(Nc3ccccc3)c2)cc(OC)c1CNCCc1ccc(O)cc1
18 | 3.92 | 4.86 | 5.27 | 5.22 | 5.41 | 32.4 | 4.93 | COc1cc(Oc2cccc(Nc3ccccc3)c2)cc(OC)c1CNCc1ccc(C)cc1
19 | 4.02 | 4.87 | 5.21 | 5.17 | 5.22 | 45.1 | 4.93 | COc1cc(Oc2cccc(Nc3ccccc3)c2)cc(OC)c1CNCCc1ccccc1
20 | 4.04 | 5.27 | 5.42 | 5.47 | 5.55 | 43.7 | 5.00 | COc1cc(Oc2cccc(Nc3ccccc3)c2)cc(OC)c1CNCCc1ccc(Cl)cc1
21 | 4.14 | 5.47 | 5.92 | 5.63 | 5.67 | 67.4 | 5.44 | COc1ccccc1CCNCc1c(OC)cc(Oc2cccc(Nc3ccccc3)c2)cc1OC
22 | 4.02 | 5.50 | 5.63 | 5.54 | 5.60 | 40.5 | 5.05 | COc1cc(Oc2cccc(Nc3ccccc3)c2)cc(OC)c1CNCCc1ccc(F)cc1
23 | 4.11 | 5.40 | 5.89 | 5.63 | 5.63 | 60.8 | 5.41 | COc1cccc(CCNCc2c(OC)cc(Oc3cccc(Nc4ccccc4)c3)cc2OC)c1
24 | 3.83 | 5.55 | 6.14 | 5.60 | 5.48 | 63.4 | 5.19 | COc1ccc(CCCNCc2c(OC)cc(Oc3cccc(Nc4ccccc4)c3)cc2OC)cc1
25 | 3.89 | 5.21 | 5.27 | 5.45 | 5.51 | 29.3 | 4.95 | COc1cc(Oc2cccc(Nc3ccccc3)c2)cc(OC)c1CNCc1ccc(Br)cc1
26 | 4.07 | 5.58 | 5.58 | 5.72 | 5.72 | 48.7 | 5.16 | COc1ccc(CNCc2c(OC)cc(Oc3cccc(Nc4ccccc4)c3)cc2OC)cc1
27 | 4.16 | 6.01 | 5.90 | 5.95 | 5.99 | 75.1 | 5.21 | COc1ccc(CCNCc2c(OC)cc(Oc3cccc(Nc4ccccc4)c3)cc2OC)cc1
28 | 3.91 | 5.47 | 5.46 | 5.57 | 5.66 | 31.8 | 5.10 | COc1cc(Oc2cccc(Nc3ccccc3)c2)cc(OC)c1CNCc1ccc(O)cc1
29 | 3.90 | 5.39 | 5.30 | 5.28 | 5.48 | 26.4 | 5.13 | COc1cc(Oc2cccc(Nc3ccccc3)c2)cc(OC)c1CNCc1ccccc1
30 | 4.06 | 5.48 | 5.54 | 5.73 | 5.90 | 46.2 | 5.24 | COc1cc(Oc2cccc(Nc3ccccc3)c2)cc(OC)c1CNCCc1ccc(C)cc1
31 | 3.91 | 5.48 | 5.31 | 5.43 | 5.47 | 25.7 | 5.20 | COc1cc(Oc2cccc(Nc3ccccc3)c2)cc(OC)c1CNCc1ccc(Cl)cc1
